# Screens (PubChem BioAssay)
# APJ agonist: agonists of human apelin receptor APJ, primary screen, CHO-K1 cells, PathHunter beta-arrestin, luminescence. hit rate 0.11% among 330,000. 0% DMSO wells, 100% apelin. activation, % at 20 µM. P35414;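 active = activation more than six SD over the plate average, tested at 20 µM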;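 also: 0% = DMSO alone and 100% = apelin-13 at 10 nM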
# Target sequence (P35414 whole entry, looked up): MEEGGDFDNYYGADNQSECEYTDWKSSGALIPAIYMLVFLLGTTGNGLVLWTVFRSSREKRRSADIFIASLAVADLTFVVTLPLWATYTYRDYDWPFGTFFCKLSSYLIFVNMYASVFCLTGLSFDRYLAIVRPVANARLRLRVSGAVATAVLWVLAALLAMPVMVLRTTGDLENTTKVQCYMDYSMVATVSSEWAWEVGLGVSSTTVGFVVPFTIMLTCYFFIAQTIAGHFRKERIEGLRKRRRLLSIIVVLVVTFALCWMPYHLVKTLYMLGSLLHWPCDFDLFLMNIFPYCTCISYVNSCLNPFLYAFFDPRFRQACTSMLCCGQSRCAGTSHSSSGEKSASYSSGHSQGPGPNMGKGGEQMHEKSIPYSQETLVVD
#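 Assay system: CHO-K1 APJ beta-arrestin complementation cell line / Compound: single test compound dose, 20 µM final, 1% DMSO / Times: overnight seeding, 90 min compound at 25 °C, 1 h detection / Technique: beta-gal luminescence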
# CXCR6 inh: CXCR6 receptor inhibitors, primary screen, cell-based, beta-arrestin, luminescence, CHO-K1 PathHunter, 1536-well. inhibition, % at 20 µM. AID 602244, 2012. hit rate 0.36% among 360,000; in the data active = inhibition above about 34%, passing the limit was not always enough;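 also: antagonist mode with CXCL16 agonist at 10 nM final; 0% = 10 nM CXCL16 with DMSO and 100% = unstimulated wells without agonist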
# CCR6 antag: CCR6 receptor antagonists, primary screen, cell-based, CHO-K1, luminescence, beta-arrestin, uHTS; inhibition, % at 20 µM; AID 493098, 2011; hit rate 0.49% among 340,000; CHO-K1 CCR6 PathHunter beta-arrestin, CCL20-stimulated; C-C chemokine receptor type 6 (Homo sapiens), P51684;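 active = compounds whose inhibition of the agonist-driven luminescence signal at 20 µM reaches about 50%, limit read from the data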;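 also: cells stimulated with CCL20 at 14 nM final; plate controls were DMSO with CCL20 for no effect and DMSO without agonist for full effect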
# EBI2 antag: EBI2 receptor antagonists, beta-arrestin recruitment, primary screen, cell-based, luminescence, 7a,25-OHC stimulation, uHTS; G-protein coupled receptor 183 (Homo sapiens), P32249; 7a,25-OHC stimulated; inhibition, % at 5 µM; hit rate 0.81% among 360,000; AID 651636, 2012; in the data active = inhibition above about 38%;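 also: enzyme fragment complementation signal reports receptor beta-arrestin coupling in cells; 0% = agonist plus DMSO wells and 100% = wells without agonist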
# APJ antagonist: antagonists of human apelin receptor APJ, primary screen, CHO-K1 cells, beta-arrestin complementation, luminescence | inhibition, % at 20 µM | hit rate 0.32% among 330,000;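 active = inhibition above about 40% at 20 µM, limit read from the data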;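 also: cells challenged with 10 nM apelin-13 agonist together with compound; plate controls were apelin-13 plus DMSO wells for no effect and DMSO wells lacking apelin-13 for full effect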
# EBI2 conf: EBI2 antagonist hit retest, beta-arrestin, confirmation, cell-based, single concentration, luminescence, 7a,25-OHC stimulation; 7a,25-OHC antagonism; shares compounds with EBI2 antag; hit rate 29% among 2,400; AID 651997, 2013; inhibition, % at 5 µM;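 active = inhibition of at least 50%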
# EBI2 agonist: EBI2 agonist activity of antagonist hits, confirmation, counter-screen for EBI2 antagonist project, cell-based, single concentration, agonist mode, luminescence; EBI2-expressing cells, 60 min; 0% vehicle, 100% 7α,25-dihydroxycholesterol control; AID 652000, 2013; activation, % at 5 µM; 2,400 tested, under 10 active; shares compounds with EBI2 antag;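 active = activation of at least 50%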
# bGal counter: E. coli beta-galactosidase enzyme inhibition, confirmation, counter-screen for EBI2 antagonist project, biochemical, luminescence, single concentration; shares compounds with EBI2 antag; purified beta-galactosidase, luminescent Galacton Star, 15 min; inhibition, % at 5 µM; hit rate 1% among 2,400; AID 652176, 2013;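 active = replicate-average signal at least 3 plate SD below neutral wells, shown as high inhibition, flagging enzyme-inhibiting false positives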;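 also: 0% = DMSO wells with enzyme and 100% = wells lacking enzyme; higher means stronger loss of beta-gal luminescence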
# Active calls of the source: *; . = not tested or not shown. In the library only some 1.5% were active in any assay of this set; here they are far more common.
SMILES,APJ agonist,CXCR6 inh,CCR6 antag,EBI2 antag,APJ antagonist,EBI2 conf,EBI2 agonist,bGal counter
Cc1cc(C)c(S(=O)(=O)N2CCN(C(=O)c3cc4ccccc4o3)CC2)c(C)c1,-1,2,3,90*,10,83*,3,7
O=S(=O)(CC(O)COc1ccc(Br)cc1)c1ccccc1 (stereo unspecified),-4,-4,12,45*,19,18,-2,-6
CC(=O)OC[C@H]1O[C@@H](O/N=C/[C@@H](C)[C@H](OCc2ccccc2)C(C)C)[C@H](OC(C)=O)[C@@H](OC(C)=O)[C@@H]1OC(C)=O,0,.,.,.,6,.,.,.
COc1ccc(NC(=O)C2(C)CCN2CCc2ccccc2)cc1OC (stereo unspecified),.,-3,.,3,.,.,.,.
CCN(CC)C(=O)C1=C(C)N(CCC2=CCCCC2)C(=O)C(CC(=O)NCc2cccc3ccccc23)C1 (stereo unspecified),.,6,.,21,.,.,.,.
Cc1c(C#N)c(O)n(CCO)c(=O)c1N=Nc1ccc(S(N)(=O)=O)cc1,-6,31,36,6,32,.,.,.
Cc1ccc(S(=O)c2ccc([N+](=O)[O-])c3nonc23)cc1 (stereo unspecified),.,13,.,-15,.,.,.,.
CCC(C)(C)C1CCC2(CC1)NC(=O)N(CC(=O)Nc1nc(-c3ccc(C)cc3)cs1)C2=O (stereo unspecified),-1,1,23,43*,9,13,2,5
COc1ccc(NC2=CC(c3ccc(OC)c(OC)c3)N(c3ccc(OC)cc3)C2=O)cc1 (stereo unspecified),-3,-4,11,14,1,.,.,.
CC(=O)c1ccc(Nc2ccc([N+](=O)[O-])c3nonc23)cc1,-5,32,40,7,36,.,.,.
Cc1ccc(S(=O)(=O)N2CC(C)C(=O)CC2C)cc1 (stereo unspecified),0,4,13,7,8,.,.,.
Cc1ccc(C)c(S(=O)(=O)N2CCCOC2CNC(=O)C(=O)NC2CC2)c1 (stereo unspecified),-3,4,1,-10,-7,.,.,.
C=CCN1C(=O)/C(=C/c2ccccc2)S/C1=N/c1nccs1,-2,3,17,57*,-13,47,3,4
COC(=O)c1cc(=O)n(Cc2ccc(OC)c(OC)c2)c(=Nc2ccc(F)cc2)s1,-4,7,19,70*,19,50*,0,-9
CCOC(=O)c1ccccc1NC(=O)CSc1nnc(Cc2cccn2C)n1-c1ccc(C)cc1,-2,-5,16,54*,3,29,-1,-10
Cc1ccc(S(=O)(=O)NCCC(=O)NCCOc2ccccc2)cc1,-1,0,-3,14,2,.,.,.
Nc1c(Cl)cc(C2=NCCn3nc4cc(C(F)(F)F)ccc4c32)cc1Cl,-2,-3,2,49*,10,23,-1,-8
COc1ccc(-c2cc(C(=O)N3CCN(S(=O)(=O)c4ccccc4)CC3)[nH]n2)cc1,0,-4,0,48*,3,27,0,9
COC(=O)c1ccc(-n2cc(-c3ccc(OC)cc3)[nH]c2=S)cc1,.,0,17,74*,.,60*,0,5
COc1ccc(C(=O)/C=C/c2ccc(OC(=O)c3cc(OC)c(OC)c(OC)c3)cc2)cc1,-2,3,17,45*,-8,10,1,8
COc1ccc(-c2cc(=O)oc3cc4occ(C)c4cc23)cc1,-2,11,22,49*,-2,33,0,6
COc1cc(/C=N/OCC(=O)NC23CC4CC(CC(C4)C2)C3)ccc1OCc1ccccc1,-2,11,34,45*,-12,27,0,9
O=C(N/N=C/c1c[nH]c2ccccc12)c1ccccc1,-1,-2,4,-6,7,.,.,.
Nc1nnnn1-c1cccc([N+](=O)[O-])c1,.,-16,-10,1,.,.,.,.
CCOc1cccc2sc(N3CCN(C(=O)c4ccc5ncsc5c4)CC3)nc12,0,-10,4,45*,-7,30,2,-1
SMILES,APJ agonist,CXCR6 inh,CCR6 antag,EBI2 antag,APJ antagonist,EBI2 conf,EBI2 agonist,bGal counter
CCN(CC)S(=O)(=O)c1ccc(N2CC(C(=O)Nc3cccc(C(=O)NC4CC4)c3)CC2=O)cc1 (stereo unspecified),.,-5,6,-5,.,.,.,.
CCC(CC)C(=O)N(C)c1c(C)nc2c(OCc3cccc(Cl)c3)cccn12,.,1,.,13,.,.,.,.
O=C(NCc1ccc(Cl)cc1)C1CCN(C(=O)c2ccc(Cl)cc2)CC1,0,7,19,45*,-19,26,0,11
Cc1ccccc1Cn1nnc(C(=O)Nc2cccc(C)c2C)c1N,-1,-10,-1,43*,-13,18,1,2
COc1ccc(CNC(=O)C2CCN(S(=O)(=O)c3ccc(Br)s3)CC2)cc1,-1,7,21,68*,5,32,-2,-9
COC(=O)[C@@]1(Cc2ccc(OC)cc2)[C@@H]2C(=CC(=O)[C@H]2CC(=O)C(=O)N2CCCC2)CN1C(=O)c1ccccc1,2,1,17,47*,4,61*,0,2
CCCc1cc(=O)oc2cc(C)cc(OCC(=O)NCc3ccncc3)c12,-1,-1,1,-11,5,.,.,.
CN(C(=O)CSc1nnc(C(F)(F)F)n1C)c1c(N)n(Cc2ccccc2)c(=O)[nH]c1=O,.,2,.,-1,.,.,.,.
O=C1CC2(CCN(C(=O)COc3ccc(Cl)cc3)CC2)Oc2ccccc21,0,1,9,87*,-6,64*,-1,-12
CCOc1ccc(-c2c(C(=O)N/N=C/c3ccc(O)cc3)nnn2-c2nonc2N)cc1,-4,1,-2,2,5,.,.,.
CCOc1ccc(C(=O)N2CCC(C(=O)c3ccc4c(c3)OCCO4)CC2)cc1,0,0,-1,81*,-14,56*,1,1
COc1ccc(Cl)cc1/C=C/c1ccc2cccc(O)c2n1,-7,19,38,-6,39,.,.,.
COC(=O)c1ccc(OCC(O)CN2CCN(C(=O)c3ccco3)CC2)cc1 (stereo unspecified),2,-12,-1,-3,-9,.,.,.
